≈ marks a conversion by molar mass, not a printed value.
Key:
Moraxella catarrhalis = test: Antibacterial activity against Moraxella catarrhalis ATCC 23246 by broth microdilution method; type: functional
Method in brief: (§1)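 MIC by CLSI broth microdilution. Inocula from agar-grown cultures: chocolate agar for H. influenzae, Columbia agar with 5% sheep blood for M. catarrhalis, Mueller-Hinton agar for S. aureus. Read as minimum inhibitory concentration in µg/mL.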

Staphylococcus aureus [1] = test: Antibacterial activity against macrolide, licosamide and streptogramin inducible-resistance Staphylococcus aureus 90256 by broth microdilution method; type: functional
Method in brief: (§2)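 MIC by CLSI broth microdilution. Staphylococci were grown on Mueller-Hinton agar before testing. The MIC is the lowest concentration inhibiting growth.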

Haemophilus influenzae = test: Antibacterial activity against Haemophilus influenzae ATCC 49247 by broth microdilution method; type: functional; method in brief: as §1
Staphylococcus aureus [2] = test: Antibacterial activity against erythromycin-sensitive Staphylococcus aureus ATCC 13709 by broth microdilution method; type: functional; method in brief: as §1
Streptococcus pyogenes [3] = test: Antibacterial activity against macrolide, licosamide and streptogramin inducible-resistance Streptococcus pyogenes 11 by broth microdilution method; type: functional
Method in brief: (§3)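 MIC by CLSI broth microdilution, except that the streptococcal medium used 5% horse serum in place of lysed blood. Streptococcal inocula came from Columbia agar with 5% sheep blood. The MIC is the lowest concentration inhibiting growth.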

Streptococcus pneumoniae [4] = test: Antibacterial activity against efflux-mediated macrolide resistance Streptococcus pneumoniae Ci137 by broth microdilution method; type: functional; method in brief: as §3
Streptococcus pneumoniae [5] = test: Antibacterial activity against inducible resistance to macrolide and constitutive resistance to lincosamide Streptococcus pneumoniae 134 GR M by broth microdilution method; type: functional; method in brief: as §3
Streptococcus pyogenes [6] = test: Antibacterial activity against constitutive MLS resistance Streptococcus pyogenes 166 GR-Micro by broth microdilution method; type: functional; method in brief: as §3
Staphylococcus aureus [7] = test: Antibacterial activity against efflux-mediated macrolide resistance Staphylococcus aureus PK1 by broth microdilution method; type: functional; method in brief: as §2
Streptococcus pneumoniae [8] = test: Antibacterial activity against constitutive MLS-resistance Streptococcus pneumoniae 58 by broth microdilution method; type: functional; method in brief: as §3
Streptococcus pyogenes [9] = test: Antibacterial activity against efflux-mediated macrolide resistance Streptococcus pyogenes 2 by broth microdilution method; type: functional; method in brief: as §3
[10] = Oral bioavailability in Sprague-Dawley rat blood at 30 mg/kg; type: ADME, organism-based; conditions: whole blood
Method in brief: (§4)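 Po/iv crossover study in male Sprague-Dawley rats. Target doses were 30 mg/kg po (fasted) and 5 mg/kg iv (fed). Compound was given as a solution in 1.0% DMSO and 20% (w/v) Encapsin, in saline for iv or water for po, pH 3.5–4.0. Blood was sampled at several timepoints up to 1800 min and hemolyzed 1:1 with water.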

[11] = Volume of distribution at steady state in Sprague-Dawley rat blood at 30 mg/kg, po and 5 mg/kg, iv; type: ADME, organism-based; conditions: whole blood, read-out: Vdss; method in brief: as §4
Rattus norvegicus [12] = test: Clearance in Sprague-Dawley rat blood as % of liver blood flow at 30 mg/kg, po and 5 mg/kg, iv; type: ADME, organism-based; conditions: in vivo; method in brief: as §4
Rattus norvegicus [13] = test: Liver blood flow in Sprague-Dawley rat blood at 30 mg/kg, po and 5 mg/kg, iv; type: ADME, organism-based; conditions: in vivo; method in brief: as §4

Row | SMILES | MIC (Moraxella catarrhalis) [µg/mL] | MIC (Staphylococcus aureus [1]) [µg/mL] | MIC (Haemophilus influenzae) [µg/mL] | MIC (Staphylococcus aureus [2]) [µg/mL] | MIC (Streptococcus pyogenes [3]) [µg/mL] | MIC (Streptococcus pneumoniae [4]) [µg/mL] | MIC (Streptococcus pneumoniae [5]) [µg/mL] | MIC (Streptococcus pyogenes [6]) [µg/mL] | MIC (Staphylococcus aureus [7]) [µg/mL] | MIC (Streptococcus pneumoniae [8]) [µg/mL] | MIC (Streptococcus pyogenes [9]) [µg/mL] | MIC50 (Haemophilus influenzae) [µg/mL] | MIC90 (Haemophilus influenzae) [µg/mL] | bioavailability [10] [%] | Vd [11] [L/kg] | Fraction of Liver Blood Flow (Rattus norvegicus [12]) [%] | LBF (Rattus norvegicus [13]) [%]
1 | CC[C@H]1OC(=O)[C@H](C)[C@@H](O[C@@H]2O[C@@H](C)C[C@](C)(OC)[C@H]2OC(=O)CCOCCOCCCc2ccc3c(c2)c(=O)c(C(=O)O)cn3CC)[C@H](C)[C@@H](O[C@@H]2O[C@H](C)C[C@H](N(C)C)[C@H]2O)[C@](C)(OC)C[C@@H](C)C(=O)[C@H](C)[C@H]2N(C)C(=O)O[C@]12C | ≤ 0.125 | 0.25 (≈ 0.215 µM) | 1 (≈ 0.862 µM) | ≤ 0.125 | ≤ 0.125 | ≤ 0.125 | ≤ 0.125 | ≤ 0.125 | 0.5 (≈ 0.431 µM) | ≤ 0.125 | ≤ 0.125 |  |  |  |  |  | 
2 | CC[C@H]1OC(=O)[C@H](C)C(=O)[C@H](C)[C@@H](O[C@@H]2O[C@H](C)C[C@H](N(C)C)[C@H]2O)[C@](C)(OC)C[C@@H](C)C(=O)[C@H](C)[C@H]2N(CCCCn3cnc(-c4cccnc4)c3)C(=O)O[C@]12C [TELITHROMYCIN] | ≤ 0.125 | ≤ 0.125 | 2 (≈ 2.46 µM) | ≤ 0.125 | ≤ 0.125 | 0.25 (≈ 0.308 µM) | 0.25 (≈ 0.308 µM) | 16 (≈ 19.7 µM) | ≤ 0.125 | 0.25 (≈ 0.308 µM) | 0.5 (≈ 0.616 µM) |  |  |  |  |  | 
3 | CC[C@H]1OC(=O)[C@H](C)[C@@H](O[C@H]2C[C@@](C)(OC)[C@@H](OC(=O)CCOCCOCCCc3ccc4c(c3)c(=O)c(C(=O)O)cn4CC)[C@H](C)O2)[C@H](C)[C@@H](O[C@@H]2O[C@H](C)C[C@H](N(C)C)[C@H]2O)[C@](C)(O)C[C@@H](C)CN(C)[C@H](C)[C@@H](O)[C@]1(C)O | ≤ 0.125 | 0.25 (≈ 0.223 µM) | 1 (≈ 0.891 µM) | ≤ 0.125 | ≤ 0.125 | ≤ 0.125 | 0.25 (≈ 0.223 µM) | ≤ 0.125 | 0.25 (≈ 0.223 µM) | ≤ 0.125 | ≤ 0.125 | 1 (≈ 0.891 µM) | 2 (≈ 1.78 µM) | 22 | 10.4 | 35 | 
4 | CC[C@H]1OC(=O)[C@H](C)[C@@H](O[C@H]2C[C@@](C)(OC)[C@@H](OC(=O)CCOCCOCCCc3ccc4c(c3)c(=O)c(C(=O)O)cn4C3CC3)[C@H](C)O2)[C@H](C)[C@@H](O[C@@H]2O[C@H](C)C[C@H](N(C)C)[C@H]2O)[C@](C)(O)C[C@@H](C)CN(C)[C@H](C)[C@@H](O)[C@]1(C)O | 0.5 (≈ 0.441 µM) | ≤ 0.125 | 2 (≈ 1.76 µM) | ≤ 0.125 | ≤ 0.125 | ≤ 0.125 | 0.25 (≈ 0.22 µM) | 0.5 (≈ 0.441 µM) | ≤ 0.125 | ≤ 0.125 | ≤ 0.125 | 1 (≈ 0.882 µM) | 2 (≈ 1.76 µM) | 16 | 10.5 |  | 43
5 | CC[C@H]1OC(=O)[C@H](C)[C@@H](O[C@@H]2O[C@@H](C)C[C@](C)(OC)[C@H]2OC(=O)CCOCCOCCCc2ccc3c(c2)c(=O)c(C(=O)O)cn3CC)[C@H](C)[C@@H](O[C@@H]2O[C@H](C)C[C@H](N(C)C)[C@H]2O)[C@](C)(OC)C[C@@H](C)C(=O)[C@H](C)[C@H]2NC(=O)O[C@@]21C | 1 (≈ 0.872 µM) | ≤ 0.125 | 1 (≈ 0.872 µM) | ≤ 0.125 | ≤ 0.125 | ≤ 0.125 | ≤ 0.125 | ≤ 0.125 | ≤ 0.125 | ≤ 0.125 | ≤ 0.125 | 2 (≈ 1.74 µM) | 4 (≈ 3.49 µM) |  |  |  | 
6 | CCCn1cc(C(=O)O)c(=O)c2cc(CCCOCCOCCC(=O)O[C@H]3[C@H](C)O[C@@H](O[C@H]4[C@H](C)[C@@H](O[C@@H]5O[C@H](C)C[C@H](N(C)C)[C@H]5O)[C@](C)(O)C[C@@H](C)CN(C)[C@H](C)[C@@H](O)[C@](C)(O)[C@@H](CC)OC(=O)[C@@H]4C)C[C@@]3(C)OC)ccc21 | 0.5 (≈ 0.44 µM) | ≤ 0.125 | 1 (≈ 0.88 µM) | ≤ 0.125 | ≤ 0.125 | ≤ 0.125 | ≤ 0.125 | 0.25 (≈ 0.22 µM) | ≤ 0.125 | ≤ 0.125 | ≤ 0.125 | 1 (≈ 0.88 µM) | 2 (≈ 1.76 µM) |  |  |  | 
7 | CC[C@H]1OC(=O)[C@H](C)[C@@H](O[C@H]2C[C@@](C)(OC)[C@@H](O)[C@H](C)O2)[C@H](C)[C@@H](O[C@@H]2O[C@H](C)C[C@H](N(C)C)[C@H]2O)[C@](C)(O)C[C@@H](C)CN(C)[C@H](C)[C@@H](O)[C@]1(C)O [AZITHROMYCIN] | ≤ 0.125 | > 64 | 1 (≈ 1.34 µM) | 0.5 (≈ 0.668 µM) | > 64 | 8 (≈ 10.7 µM) | > 64 | > 64 | > 64 | > 64 | 8 (≈ 10.7 µM) | 1 (≈ 1.34 µM) | 2 (≈ 2.67 µM) |  |  |  | 
8 | CC[C@H]1OC(=O)[C@H](C)[C@@H](O[C@@H]2O[C@@H](C)C[C@](C)(OC)[C@H]2OC(=O)CCOCCOCCCc2ccc3c(c2)c(=O)c(C(=O)O)cn3CC)[C@H](C)[C@@H](O[C@@H]2O[C@H](C)C[C@H](N(C)C)[C@H]2O)[C@](C)(O)C[C@@H](C)/C(=N\OCOCCOC)[C@H](C)[C@@H](O)[C@]1(C)O | 1 (≈ 0.826 µM) | 8 (≈ 6.61 µM) | 4 (≈ 3.3 µM) | 0.5 (≈ 0.413 µM) | ≤ 0.125 | ≤ 0.125 | 0.5 (≈ 0.413 µM) | 1 (≈ 0.826 µM) | 1 (≈ 0.826 µM) | 1 (≈ 0.826 µM) | ≤ 0.125 |  |  |  |  |  | 
